Drawing on ChEMBL document CHEMBL4184236, “Design, synthesis and biological evaluation of matrine derivatives as potential anticancer agents” (Bioorg Med Chem Lett, 2018), this text covers IC50 for 38 molecules.

A word on the pIC50: it is the negative decadic logarithm of the IC50, by convention in mol/L.

What all share (format): functional, cell-based
For one assay, the system named is CNE-2. In words: Anticancer activity against human CNE2 cells assessed as reduction in cell viability incubated for 48 hrs MTT assay. Particulars: CNE-2, 48 h. Summed up:
(§1)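 MTT assay on human hepatocarcinoma SMMC-7721, lung carcinoma A549 and nasopharyngeal carcinoma CNE2 cells, with matrine as comparator and cisplatin as positive control. IC50 is the concentration that lowers optical density of treated cells by 50% versus untreated cells, given as the mean ± SD of three experiments.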

A further assay deals with SMMC-7721. In words: Anticancer activity against human SMMC7721 cells assessed as reduction in cell viability incubated for 48 hrs MTT assay. Particulars: SMMC-7721, 48 h. The method, boiled down: as §1
In the next assay the test system is A549. Description: Anticancer activity against human A549 cells assessed as reduction in cell viability incubated for 48 hrs MTT assay. To be noted: A549, 48 h. Summed up: as §1
(Formazan colour is commonly taken as a measure of viable cells.)

pIC50: −log10 of the molar value.

For `CC(C)(C)c1ccc(Cn2ccc3c(/C=C4\CC[C@@H]5[C@H]6CCCN7CCC[C@@H](CN5C4=O)[C@@H]67)cccc32)cc1`, the negative-log IC50 (pIC50) in the assay on CNE-2 was 5.01; in the assay with SMMC-7721, 4.86; in the assay with A549, 4.81.

As to `COc1ccc2c(c1)c(/C=C1\CC[C@@H]3[C@H]4CCCN5CCC[C@@H](CN3C1=O)[C@@H]45)cn2Cc1ccc2ccccc2c1`, the pIC50 with CNE-2 was 5.17; with SMMC-7721 it was 5.16; in the assay with A549, 5.13.

Take `O=C1/C(=C/c2cn(Cc3ccc4ccccc4c3)c3ccc(Br)cc23)CC[C@@H]2[C@H]3CCCN4CCC[C@@H](CN12)[C@@H]34`: the values for the negative logarithm of the IC50 (pIC50) with CNE-2, in the assay on SMMC-7721 and in the assay with A549 were 4.90, 5.06 and 5.01, respectively.

Regarding `Cn1cccc1/C=C1\CC[C@@H]2[C@H]3CCCN4CCC[C@@H](CN2C1=O)[C@@H]34`, the negative-log IC50 (pIC50) with CNE-2, in the assay with SMMC-7721 and with A549 was less than 4.00 throughout.

Consider `O=C1/C(=C/c2cccn2Cc2cccc(Cl)c2)CC[C@@H]2[C@H]3CCCN4CCC[C@@H](CN12)[C@@H]34`, for which the pIC50 was 4.79 in the assay with CNE-2, 4.68 with SMMC-7721 and 4.65 with A549.

As for `O=C1/C(=C/c2cccn2Cc2ccc3ccccc3c2)CC[C@@H]2[C@H]3CCCN4CCC[C@@H](CN12)[C@@H]34`, the pIC50 in the assay with CNE-2 was 4.83; with SMMC-7721, 4.69; in the assay on A549, 4.62.

Turning to `COc1ccc2c(c1)c(/C=C1\CC[C@@H]3[C@H]4CCCN5CCC[C@@H](CN3C1=O)[C@@H]45)cn2Cc1ccc(Cl)cc1`, the results for the pIC50 in the assay on CNE-2, in the assay with SMMC-7721 and in the assay on A549 were 5.33, 5.25 and 5.15, respectively.

`O=C1/C(=C/c2cccn2Cc2ccc(Cl)cc2)CC[C@@H]2[C@H]3CCCN4CCC[C@@H](CN12)[C@@H]34`: the values for the negative logarithm of the IC50 (pIC50) in the assay on CNE-2, with SMMC-7721 and in the assay with A549 were 4.82, 4.67 and 4.67, respectively.

Turning to `CC(C)(C)c1ccc(Cn2ccc3cc(/C=C4\CC[C@@H]5[C@H]6CCCN7CCC[C@@H](CN5C4=O)[C@@H]67)ccc32)cc1`, the negative logarithm of the IC50 (pIC50) in the assay on CNE-2 was 5.05; in the assay on SMMC-7721, 4.97; with A549 it was 4.96.

For `Cc1ccc(Cn2cc(/C=C3\CC[C@@H]4[C@H]5CCCN6CCC[C@@H](CN4C3=O)[C@@H]56)c3ccccc32)cc1`, the pIC50 in the assay with CNE-2 was 5.05; with SMMC-7721, 5.04; in the assay with A549, 5.01.

For the molecule `O=C1/C(=C/c2cccn2Cc2ccccc2)CC[C@@H]2[C@H]3CCCN4CCC[C@@H](CN12)[C@@H]34`, the figures for the pIC50 in the assay with CNE-2, in the assay with SMMC-7721 and with A549 were 4.34, 4.42 and 4.37, respectively.

`COc1ccc2c(c1)c(/C=C1\CC[C@@H]3[C@H]4CCCN5CCC[C@@H](CN3C1=O)[C@@H]45)cn2Cc1ccccc1Cl`: the negative-log IC50 (pIC50) in the assay on CNE-2 is 5.22; in the assay with SMMC-7721 it was 5.21; in the assay on A549, 5.20.

In the case of `O=C1/C(=C/c2cn(Cc3ccc(Cl)cc3)c3ccccc23)CC[C@@H]2[C@H]3CCCN4CCC[C@@H](CN12)[C@@H]34`, the negative logarithm of the IC50 (pIC50) is 4.96 in the assay with CNE-2, 4.95 with SMMC-7721 and 4.92 in the assay with A549.

In the case of `Cc1cc(C)cc(Cn2cccc2/C=C2\CC[C@@H]3[C@H]4CCCN5CCC[C@@H](CN3C2=O)[C@@H]45)c1`, the results for the negative logarithm of the IC50 (pIC50) in the assay on CNE-2, in the assay on SMMC-7721 and in the assay with A549 were 4.49, 4.31 and less than 4.30, respectively.

Take `COc1cc(Cn2cccc2/C=C2\CC[C@@H]3[C@H]4CCCN5CCC[C@@H](CN3C2=O)[C@@H]45)cc(OC)c1OC`: the pIC50 with CNE-2 is 5.11; with SMMC-7721 it was 4.88; with A549 it was 4.72.

For the molecule `CC(C)(C)c1ccc(Cn2cccc2/C=C2\CC[C@@H]3[C@H]4CCCN5CCC[C@@H](CN3C2=O)[C@@H]45)cc1`, the results for the pIC50 with CNE-2, with SMMC-7721 and in the assay on A549 were 4.86, 4.80 and 4.80, respectively.

For `COc1cccc(Cn2cc(/C=C3\CC[C@@H]4[C@H]5CCCN6CCC[C@@H](CN4C3=O)[C@@H]56)c3ccccc32)c1`, the values for the pIC50 in the assay with CNE-2, in the assay on SMMC-7721 and in the assay on A549 were 5.03, 4.86 and 4.81, respectively.

For the molecule `Cc1ccccc1Cn1cc(/C=C2\CC[C@@H]3[C@H]4CCCN5CCC[C@@H](CN3C2=O)[C@@H]45)c2ccccc21`, the pIC50 in the assay with CNE-2 was 4.97; in the assay on SMMC-7721 it was 4.92; in the assay on A549, 4.92.

In the case of `COc1ccc(Cn2cc(/C=C3\CC[C@@H]4[C@H]5CCCN6CCC[C@@H](CN4C3=O)[C@@H]56)c3ccccc32)cc1OC`, the results for the pIC50 in the assay on CNE-2, in the assay on SMMC-7721 and in the assay with A549 were 4.94, 4.93 and 4.90, respectively.

`O=C1/C(=C/c2ccc3c(ccn3Cc3cccc(Cl)c3)c2)CC[C@@H]2[C@H]3CCCN4CCC[C@@H](CN12)[C@@H]34`: the pIC50 with CNE-2 is 4.84; in the assay on SMMC-7721 it was 4.59; in the assay with A549, 4.52.

Regarding `O=C1/C(=C/c2cn(Cc3cccc(Cl)c3)c3cc(Cl)ccc23)CC[C@@H]2[C@H]3CCCN4CCC[C@@H](CN12)[C@@H]34`, the figures for the pIC50 with CNE-2, with SMMC-7721 and in the assay with A549 were 4.62, 4.63 and 4.58, respectively.

`O=C1/C(=C/c2cn(Cc3ccc(Br)cc3)c3ccccc23)CC[C@@H]2[C@H]3CCCN4CCC[C@@H](CN12)[C@@H]34`: the negative logarithm of the IC50 (pIC50) with CNE-2 was 4.83; with SMMC-7721 it was 4.77; in the assay on A549 it was 4.74.

For `O=C1/C(=C/c2cccn2Cc2ccc(Br)cc2)CC[C@@H]2[C@H]3CCCN4CCC[C@@H](CN12)[C@@H]34`, the values for the pIC50 in the assay on CNE-2, with SMMC-7721 and in the assay with A549 were 4.75, 4.75 and 4.64, respectively.

As for `Cc1ccc(Cn2cccc2/C=C2\CC[C@@H]3[C@H]4CCCN5CCC[C@@H](CN3C2=O)[C@@H]45)cc1`, the pIC50 in the assay with CNE-2 was 4.66; in the assay on SMMC-7721, 4.55; with A549 it was 4.61.

Consider `O=C1/C(=C/c2cn(Cc3cccc(Cl)c3)c3ccc(Br)cc23)CC[C@@H]2[C@H]3CCCN4CCC[C@@H](CN12)[C@@H]34`, for which the figures for the negative logarithm of the IC50 (pIC50) with CNE-2, with SMMC-7721 and in the assay on A549 were 5.07, 5.01 and 4.77, respectively.

Consider `O=C1/C(=C/c2cn(Cc3ccc4ccccc4c3)c3ccccc23)CC[C@@H]2[C@H]3CCCN4CCC[C@@H](CN12)[C@@H]34`, for which the negative logarithm of the IC50 (pIC50) was 5.34 with CNE-2, 5.25 with SMMC-7721 and 5.07 with A549.

With `O=C1/C(=C/c2cccn2Cc2ccccc2Br)CC[C@@H]2[C@H]3CCCN4CCC[C@@H](CN12)[C@@H]34`, the values for the pIC50 in the assay on CNE-2, in the assay on SMMC-7721 and with A549 were 4.76, 4.82 and 4.92, respectively.

Consider `COc1ccc(Cn2cccc2/C=C2\CC[C@@H]3[C@H]4CCCN5CCC[C@@H](CN3C2=O)[C@@H]45)cc1`, for which the pIC50 is 4.54 with CNE-2, 4.38 with SMMC-7721 and 4.41 in the assay on A549.

Take `Cc1ccc2c(c1)c(/C=C1\CC[C@@H]3[C@H]4CCCN5CCC[C@@H](CN3C1=O)[C@@H]45)cn2Cc1cccc(Cl)c1`: the pIC50 was 4.93 in the assay on CNE-2, 5.08 with SMMC-7721 and 5.04 in the assay on A549.

In the case of `CC(C)(C)c1ccc(Cn2cc(/C=C3\CC[C@@H]4[C@H]5CCCN6CCC[C@@H](CN4C3=O)[C@@H]56)c3ccccc32)cc1`, the negative-log IC50 (pIC50) in the assay with CNE-2 was 5.11; in the assay on SMMC-7721 it was 5.02; with A549, 5.01.

Turning to `O=C1/C(=C/c2cn(Cc3ccc(OC(F)(F)F)cc3)c3ccc(Cl)cc23)CC[C@@H]2[C@H]3CCCN4CCC[C@@H](CN12)[C@@H]34`, the pIC50 in the assay with CNE-2 is 5.45; with SMMC-7721 it was 5.01; in the assay on A549, 5.28.

Turning to `COc1ccc2c(/C=C3\CC[C@@H]4[C@H]5CCCN6CCC[C@@H](CN4C3=O)[C@@H]56)cn(Cc3ccc4ccccc4c3)c2c1`, the results for the negative-log IC50 (pIC50) in the assay on CNE-2, in the assay on SMMC-7721 and in the assay on A549 were 5.27, 5.04 and 4.88, respectively.

Regarding `O=C1/C(=C/c2cccn2Cc2ccc(OCc3ccccc3)cc2)CC[C@@H]2[C@H]3CCCN4CCC[C@@H](CN12)[C@@H]34`, the negative-log IC50 (pIC50) with CNE-2 is 4.96; in the assay with SMMC-7721 it was 4.89; with A549 it was 4.88.

Turning to `Cc1ccc2c(c1)c(/C=C1\CC[C@@H]3[C@H]4CCCN5CCC[C@@H](CN3C1=O)[C@@H]45)cn2Cc1ccc2ccccc2c1`, the negative logarithm of the IC50 (pIC50) is 5.45 with CNE-2, 5.49 in the assay on SMMC-7721 and 5.30 with A549.

With `COc1cc(Cn2cc(/C=C3\CC[C@@H]4[C@H]5CCCN6CCC[C@@H](CN4C3=O)[C@@H]56)c3ccccc32)cc(OC)c1OC`, the pIC50 was 4.70 in the assay with CNE-2, 4.81 in the assay on SMMC-7721 and less than 4.30 in the assay with A549.

On to `O=C1/C(=C/c2cn(Cc3ccccc3Cl)c3ccccc23)CC[C@@H]2[C@H]3CCCN4CCC[C@@H](CN12)[C@@H]34`, for which the pIC50 in the assay on CNE-2 was 4.76; in the assay with SMMC-7721, 4.76; with A549, 4.74.

Consider `O=C1/C(=C/c2cccn2Cc2cccc(Br)c2)CC[C@@H]2[C@H]3CCCN4CCC[C@@H](CN12)[C@@H]34`, for which the negative-log IC50 (pIC50) in the assay on CNE-2 is 4.82; in the assay with SMMC-7721, 4.79; in the assay with A549, 4.86.

With `COc1ccc(Br)c(Cn2cccc2/C=C2\CC[C@@H]3[C@H]4CCCN5CCC[C@@H](CN3C2=O)[C@@H]45)c1`, the figures for the pIC50 with CNE-2, with SMMC-7721 and in the assay on A549 were 4.94, 4.91 and 4.84, respectively.
